Measurements taken from ChEMBL document CHEMBL3399974, “Discovery and SAR of novel series of imidazopyrimidinones and dihydroimidazopyrimidinones as positive allosteric modulators of the metabotropic glutamate receptor 5 (mGlu5)” (Bioorg Med Chem Lett, 2015).

How the values were obtained:
[1] = target: T1, Metabotropic glutamate receptor 5 (Rattus norvegicus, UniProt P31424); experiment: Positive allosteric modulation at rat mGluR5 expressed in HEK293 cells by calcium mobilization assay; type: functional, cell-based
Summary of the method: (§1)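 HEK293 cells stably expressing rat mGlu5 were run in a 'triple add' calcium mobilization assay that detects agonism, PAM and NAM activity together. Response amplitude was expressed as % of the maximal response to 100 µM glutamate. Values are the mean of three or more independent determinations.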

[2] = target: Metabotropic glutamate receptor 5 (Rattus norvegicus) (UniProt P31424); experiment: Positive allosteric modulation at rat mGluR5 expressed in HEK293 cells assessed as amplitude of response at 30 uM by calcium mobilization assay relative to glutamate; type: functional, cell-based
Summary of the method: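 HEK293 cells stably expressing rat mGlu5 were used in a calcium mobilization assay. Test compound was given at 30 µM, and response amplitude is expressed as percent of the maximal response to 100 µM glutamate. Values are the average of three or more independent determinations.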

[3] = Drug metabolism in human liver microsomes assessed as compound metabolized at 1 uM after 15 mins; type: ADME; settings: read-out: Drug metabolism
Summary of the method: (§2)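 Test compound at 1 µM was incubated for 15 min with liver microsomes (human for HLM, rat for RLM). Read-out was % of compound metabolized.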

[4] = Drug metabolism in rat liver microsomes assessed as compound metabolized at 1 uM after 15 mins; type: ADME; settings: read-out: Drug metabolism; summary of the method: as §2
[5] = target: T1, Metabotropic glutamate receptor 5; experiment: Negative allosteric modulation at rat mGluR5 expressed in HEK293 cells by calcium mobilization assay; type: functional, cell-based; summary of the method: as §1
[6] = target: Metabotropic glutamate receptor 5 (Rattus norvegicus) (UniProt P31424); experiment: Negative allosteric modulation at rat mGluR5 expressed in HEK293 cells by calcium mobilization assay relative to glutamate; settings: 30 uM

Metabotropic glutamate receptor 5 (Rattus norvegicus), sequence (P31424 21-1203 limits assumed): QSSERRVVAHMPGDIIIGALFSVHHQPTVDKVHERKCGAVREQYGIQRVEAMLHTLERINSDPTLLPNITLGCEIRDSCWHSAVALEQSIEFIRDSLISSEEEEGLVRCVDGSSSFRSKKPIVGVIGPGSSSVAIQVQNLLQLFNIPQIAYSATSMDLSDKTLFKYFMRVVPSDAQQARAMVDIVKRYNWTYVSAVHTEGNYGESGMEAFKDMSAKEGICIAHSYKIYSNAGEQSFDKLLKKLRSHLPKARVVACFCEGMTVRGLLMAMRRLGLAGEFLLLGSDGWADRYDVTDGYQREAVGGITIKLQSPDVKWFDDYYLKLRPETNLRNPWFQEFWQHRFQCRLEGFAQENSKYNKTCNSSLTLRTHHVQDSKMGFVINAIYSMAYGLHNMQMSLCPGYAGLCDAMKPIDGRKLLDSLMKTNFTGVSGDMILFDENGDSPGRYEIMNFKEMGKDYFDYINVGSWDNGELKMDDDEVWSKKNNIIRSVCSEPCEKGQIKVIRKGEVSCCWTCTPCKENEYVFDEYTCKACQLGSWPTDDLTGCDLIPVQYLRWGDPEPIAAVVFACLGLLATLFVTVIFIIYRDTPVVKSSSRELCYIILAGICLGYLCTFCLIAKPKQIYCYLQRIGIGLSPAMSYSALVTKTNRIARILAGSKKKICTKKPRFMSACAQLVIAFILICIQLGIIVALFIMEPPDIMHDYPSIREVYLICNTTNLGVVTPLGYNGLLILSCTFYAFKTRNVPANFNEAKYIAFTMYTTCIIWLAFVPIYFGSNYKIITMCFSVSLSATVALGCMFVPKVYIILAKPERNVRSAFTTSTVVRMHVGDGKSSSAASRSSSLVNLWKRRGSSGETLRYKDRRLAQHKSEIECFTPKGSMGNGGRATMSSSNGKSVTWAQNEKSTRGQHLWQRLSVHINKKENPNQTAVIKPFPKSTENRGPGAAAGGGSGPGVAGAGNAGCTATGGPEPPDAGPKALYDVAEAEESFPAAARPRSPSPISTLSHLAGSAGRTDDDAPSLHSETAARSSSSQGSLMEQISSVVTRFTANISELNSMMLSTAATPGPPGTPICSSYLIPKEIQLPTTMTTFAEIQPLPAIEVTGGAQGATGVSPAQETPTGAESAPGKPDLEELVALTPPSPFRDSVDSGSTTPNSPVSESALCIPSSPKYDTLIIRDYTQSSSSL
T1 sequence (P31424 whole entry): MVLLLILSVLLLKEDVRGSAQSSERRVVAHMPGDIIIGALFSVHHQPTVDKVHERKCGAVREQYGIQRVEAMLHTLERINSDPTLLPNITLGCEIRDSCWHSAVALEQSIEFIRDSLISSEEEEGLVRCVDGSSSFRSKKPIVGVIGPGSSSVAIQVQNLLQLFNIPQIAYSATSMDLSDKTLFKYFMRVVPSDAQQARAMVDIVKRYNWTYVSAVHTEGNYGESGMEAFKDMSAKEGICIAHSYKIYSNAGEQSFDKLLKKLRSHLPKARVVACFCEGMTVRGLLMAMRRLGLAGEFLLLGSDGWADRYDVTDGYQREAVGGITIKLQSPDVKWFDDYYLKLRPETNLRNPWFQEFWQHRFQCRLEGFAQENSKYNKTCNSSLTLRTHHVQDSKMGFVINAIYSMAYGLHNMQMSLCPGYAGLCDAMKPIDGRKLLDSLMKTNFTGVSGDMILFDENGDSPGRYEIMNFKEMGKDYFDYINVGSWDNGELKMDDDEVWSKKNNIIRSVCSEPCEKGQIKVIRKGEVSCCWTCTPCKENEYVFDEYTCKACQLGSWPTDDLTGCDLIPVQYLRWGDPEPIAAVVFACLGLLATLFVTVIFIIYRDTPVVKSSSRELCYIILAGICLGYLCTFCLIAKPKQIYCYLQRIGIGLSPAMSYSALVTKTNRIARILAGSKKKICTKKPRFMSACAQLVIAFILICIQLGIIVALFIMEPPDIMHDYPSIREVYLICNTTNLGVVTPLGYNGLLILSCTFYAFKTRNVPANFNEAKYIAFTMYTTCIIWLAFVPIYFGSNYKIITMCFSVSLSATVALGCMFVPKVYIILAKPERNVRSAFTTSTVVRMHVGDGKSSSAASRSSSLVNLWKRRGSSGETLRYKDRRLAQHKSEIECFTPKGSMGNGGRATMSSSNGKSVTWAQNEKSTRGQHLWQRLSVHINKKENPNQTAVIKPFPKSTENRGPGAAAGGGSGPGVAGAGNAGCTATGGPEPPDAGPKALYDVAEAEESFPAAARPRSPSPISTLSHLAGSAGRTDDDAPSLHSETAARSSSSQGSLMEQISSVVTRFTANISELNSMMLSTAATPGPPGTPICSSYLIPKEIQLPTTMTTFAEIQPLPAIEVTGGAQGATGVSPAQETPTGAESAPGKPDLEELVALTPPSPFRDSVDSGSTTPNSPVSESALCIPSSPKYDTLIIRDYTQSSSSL

| SMILES | EC50 [1] | Emax [2] | metabolised at 0.25 h, 1 µM [3] | metabolised at 0.25 h, 1 µM [4] | IC50 ([5]; read-out: IC50) | IC50 [6] | IC50 ([5]; read-out: pIC50 (converted)) |
| --- | --- | --- | --- | --- | --- | --- | --- |
| Cc1cccc(OCc2cn3c(n2)CCN(c2ccc(F)cc2)C3=O)c1 | 285 nM | 47% | – | – | – | – | – |
| Cc1cc2nc(COc3ccccc3)cn2c(=O)n1-c1ccc(F)cc1 | 2070 nM | 60% | – | – | – | – | – |
| Cc1cc(N2CCc3nc(COc4ccccc4)cn3C2=O)ccc1F | 130 nM | 91% | 10% | 37% | – | – | – |
| O=c1n(-c2ccc(F)cc2)ccc2nc(COc3ccccc3)c(Cl)n12 | – | – | 6% | 73% | 218 nM | 5 nM | – |
| O=C1N(c2cccc(F)c2)CCc2nc(COc3ccccc3)cn21 | 218 nM | 82% | 20% | 78% | – | – | – |
| Cc1cc(N2CCc3nc(COc4ccccc4)cn3C2=O)ncc1F | 371 nM | 87% | – | – | – | – | – |
| Cc1cccc(OCc2cn3c(=O)n(-c4ccc(F)cc4)ccc3n2)c1 | 344 nM | 30% | – | – | – | – | – |
| O=c1n(-c2ccc(F)cc2)ccc2nc(COc3cccnc3)cn12 | > 10000 nM | 65% | – | – | – | – | – |
| Cc1cc(-n2ccc3nc(COc4ccccc4)cn3c2=O)ncc1F | 435 nM | 77% | 17% | 49% | – | – | – |
| O=c1n(-c2ccc(F)cc2)ccc2nc(COc3ccc(F)cc3)cn12 | 375 nM | 85% | 11% | 29% | – | – | – |
| O=c1n(-c2ccc(F)cn2)ccc2nc(COc3ccccc3)cn12 | 587 nM | 87% | – | – | – | – | – |
| O=C1N(c2ccc(F)cc2)CCc2nc(COc3ccccc3)c(Cl)n21 | – | – | – | – | – | 133 nM | 132 nM |
| Cn1ccc2nc(COc3ccccc3)cn2c1=O | > 10000 nM | 67% | – | – | – | – | – |
| Cc1ccc(-n2ccc3nc(COc4ccccc4)cn3c2=O)nc1 | 2000 nM | 84% | – | – | – | – | – |
| O=C1N(c2ccc(F)cc2)CCc2nc(COc3ccc(F)cc3)cn21 | 197 nM | 88% | 3% | 11% | – | – | – |
| O=c1n(CC2CC2)ccc2nc(COc3ccccc3)cn12 | 1120 nM | 47% | – | – | – | – | – |
| Cc1ccnc(-n2ccc3nc(COc4ccccc4)cn3c2=O)c1 | 5100 nM | 64% | – | – | – | – | – |
